Screening results from PubChem BioAssay.
Shown are actives, neighbours in structure and some others; about 2.3% of the full set was active somewhere.
TRPC4 act: TRPC4 (mouse) channel activation; HEK293 TRPC4beta/mu-opioid, Fluo4 calcium fluorescence; active compounds read high; B-score at 10 µM; hit rate 0.49% among 310,000;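 active = B-score above 5 SD of library B-scores, and initial fluorescence ratio not above library mean plus 5 SD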;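 also: positive B-score marks a calcium rise read as TRPC4 activation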
Target sequence (Q9QUQ5 whole entry, looked up): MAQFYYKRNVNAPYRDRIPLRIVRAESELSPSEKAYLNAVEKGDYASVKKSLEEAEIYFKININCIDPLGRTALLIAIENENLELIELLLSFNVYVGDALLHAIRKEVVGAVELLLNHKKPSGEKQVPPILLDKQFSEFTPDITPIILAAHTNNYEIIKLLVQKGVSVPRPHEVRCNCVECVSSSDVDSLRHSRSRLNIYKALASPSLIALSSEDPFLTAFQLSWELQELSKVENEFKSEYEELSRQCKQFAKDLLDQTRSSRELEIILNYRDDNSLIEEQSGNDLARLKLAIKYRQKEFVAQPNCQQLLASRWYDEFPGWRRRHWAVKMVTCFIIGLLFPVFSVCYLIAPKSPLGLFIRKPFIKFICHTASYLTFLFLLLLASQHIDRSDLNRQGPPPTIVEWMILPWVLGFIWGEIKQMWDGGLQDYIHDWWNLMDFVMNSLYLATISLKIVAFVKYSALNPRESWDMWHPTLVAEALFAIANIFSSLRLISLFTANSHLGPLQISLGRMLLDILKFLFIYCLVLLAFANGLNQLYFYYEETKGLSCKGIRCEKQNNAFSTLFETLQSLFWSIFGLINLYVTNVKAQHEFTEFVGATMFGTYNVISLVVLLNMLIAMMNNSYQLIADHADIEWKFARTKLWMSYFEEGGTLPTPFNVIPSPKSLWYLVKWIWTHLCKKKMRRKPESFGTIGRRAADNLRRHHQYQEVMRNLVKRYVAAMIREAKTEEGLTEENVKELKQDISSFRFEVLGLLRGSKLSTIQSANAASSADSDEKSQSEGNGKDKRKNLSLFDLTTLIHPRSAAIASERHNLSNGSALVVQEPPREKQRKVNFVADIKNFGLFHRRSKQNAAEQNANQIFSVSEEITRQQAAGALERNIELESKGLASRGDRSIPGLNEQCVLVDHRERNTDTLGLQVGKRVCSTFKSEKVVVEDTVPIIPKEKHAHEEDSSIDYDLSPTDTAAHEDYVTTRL
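Material: TRPC4beta and mu-opioid receptor HEK293 stable cells | Incubation: 45 min room-temperature Fluo4 loading, 110 s read | Detection: Kinetic Fluo4 calcium fluorescence | Measure: Integrated baseline-normalised fluorescence ratio, converted to per-well B score | Benchmarks: Low control buffer alone, high control maximal DAMGO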
TRPC6 act: activates the mouse TRPC6 cation channel; HEK293-TRPC6 membrane potential dye fluorescence; active compounds read high; B-score at 10 µM; hit rate 0.13% among 310,000; AID 2550;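 active = B-score of the integrated fluorescence ratio above library mean plus 3 SD, and starting fluorescence ratio within library mean plus 5 SD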;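 also: higher score means more depolarization so channel activation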
TRPC4 PAM: allosterically enhances the mouse TRPC4 cation channel. hit rate 0.42% among 310,000. HEK293 TRPC4beta/mu-opioid, DAMGO EC20, Fluo-4 Ca2+ flux; active compounds read high. B-score at 10 µM;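 active = B-score of calcium response area above 5 SD of library B-scores, with initial fluorescence ratio within 5 SD of library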;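 also: B-score of integrated fluorescence ratio over time as area under calcium response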
TRPC4 block: blocks the mouse TRPC4 cation channel. hit rate 0.39% among 300,000. HEK293 TRPC4beta/mu-opioid, DAMGO-evoked Fluo4 calcium flux; active compounds read low. B-score at 10 µM. AID 2247. Q9QUQ5;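 active = B-score over 3 SD under the library average, no early fluorescence shift, positive overall ratio signal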
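System: stable TRPC4beta/mu-opioid receptor HEK293 cells; Dosing: single-point compound dosing; Measured by: Fluo4 Ca2+ flux fluorescence; Read-out basis: per-well B score of integrated baseline-normalized Fluo4 ratio.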
TRPC6 inh: mouse TRPC6 channel inhibition; AID 2553; HEK293-TRPC6, membrane potential dye, ACh-evoked depolarization; active compounds read low; B-score at 10 µM; hit rate 1.1% among 310,000; Q61143;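 active = B-score under library mean minus 3 SD, initial fluorescence not abnormally high, positive integrated signal ratio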;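 also: B-score derived from integrated fluorescence ratio over the kinetic read; more negative B-score means stronger inhibition of depolarization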
TRPC4 sel inh 2: second check of whether TRPC6 inhibitors also affect mouse TRPC4 | shares compounds with TRPC6 inh | hit rate 42% among 920 | inhibition, % at 10 µM | HEK293 TRPC4/MOR, membrane potential dye fluorescence; channel activated by saturating DAMGO dose;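 active = compounds whose fluorescence signal differed from control wells by over 3 SD, either direction, in both duplicate plates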
TRPC4 spec: mouse TRPC4 off-target activity of TRPC6 inhibitors; HEK293 TRPC4/mu-opioid, membrane potential fluorescence; shares compounds with TRPC6 inh; activity change, negative = inhibition, % at 10 µM; hit rate 61% among 920;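 active = rise or fall in signal beyond 3 SD of buffer-only wells in both replicate plates, either sign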;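 also: integrated kinetic ratio of fluorescence range over baseline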
HEK293 MPD ctr 2-1: second counter-screen for TRPC6 inhibitors: parental HEK293 cells | shares compounds with TRPC6 inh | parental HEK293 membrane potential dye fluorescence; maximal acetylcholine challenge after compound addition | signal change vs control, % at 10 µM | hit rate 31% among 920;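 active = membrane potential signal moving either way by over 3 SD of the maximum-effect control, in both duplicate plates, meaning non-specific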
HEK293 MPD ctr-1: counter-screen for TRPC6 inhibitors: effect in parental HEK293 cells; shares compounds with TRPC6 inh; parental HEK293 membrane potential dye fluorescence; membrane potential signal change, % at 10 µM; hit rate 60% among 920; AID 2780;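 active = membrane potential signal shifting up or down by more than 3 SD of buffer-only wells, on both duplicate plates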
HEK293 MPD ctr-2: counter-screen for TRPC6 modulators: effect in parental HEK293 cells | shares compounds with TRPC6 inh | membrane potential dye fluorescence | membrane potential signal change, % at 10 µM | hit rate 51% among 2,400;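 active = membrane potential signal moves up or down beyond 5 SD from buffer-only wells, on both duplicate plates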
HEK293 MPD ctr 2-2: second check of TRPC6 modulator effects in parental HEK293 cells; shares compounds with TRPC6 inh; hit rate 14% among 2,400; membrane potential dye fluorescence; after compound, maximal acetylcholine stimulation; inhibition, % at 10 µM;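 active = membrane potential signal drops by more than 5 SD from the mean control signal, in both duplicate plates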;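 also: plate controls were acetylcholine ECmax control wells for no effect and buffer only wells for full effect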
TRPC4/MOR mod: tests whether TRPC6 modulators also affect mouse TRPC4. shares compounds with TRPC6 inh. percent change from control (negative = decrease, positive = increase), % at 10 µM. HEK293 TRPC4/mu-opioid, membrane potential fluorescence. hit rate 69% among 2,400;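 active = membrane potential signal moved up or down beyond 5 SD of buffer control wells, in both duplicate plates, actives on both sides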;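 also: plate controls were assay buffer wells for no effect and DAMGO maximal-effect wells for full effect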
TRPC4/MOR inh 2: second selectivity test of TRPC6 modulators against mouse TRPC4 | hit rate 55% among 2,400 | AID 488928 | inhibition, % at 10 µM | shares compounds with TRPC6 inh | HEK293 TRPC4/mu-opioid, membrane potential dye fluorescence; stimulated with maximal-effect DAMGO;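 active = drop in membrane potential signal beyond 5 SD of the control wells in both duplicate plates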;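 also: TRPC4 counter screen for TRPC6 hits run under conditions tuned for TRPC6 not TRPC4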
TRPC6 block conf: confirmation of mouse TRPC6 inhibitors | shares compounds with TRPC6 inh | HEK293-TRPC6, membrane potential dye, ACh-evoked depolarization | inhibition, % at 10 µM | hit rate 43% among 3,300 | AID 488960;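 active = fluorescence ratio falls more than 5 SD below the full-stimulation control mean, in both duplicate runs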;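 also: integrated fluorescence ratio of peak minus minimum over baseline after agonist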
TRPC6 act conf: confirmation of mouse TRPC6 activators; activation, % at 10 µM; HEK293-TRPC6 membrane potential dye fluorescence, FDSS; hit rate 11% among 2,800; shares compounds with TRPC6 inh; AID 488961;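 active = ratio signal rise beyond 5 SD above unstimulated control wells' mean, seen in both duplicate runs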;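 also: plate controls were buffer EC0 wells for no effect and acetylcholine ECmax response for full effect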
Active calls of the source: *; i = inactive; . = not tested or not shown; + = active, no number.

SMILES	TRPC4 act	TRPC6 act	TRPC4 PAM	TRPC4 block	TRPC6 inh	HEK293 MPD ctr-2	HEK293 MPD ctr 2-2	TRPC4/MOR mod	TRPC4/MOR inh 2	TRPC6 block conf	TRPC6 act conf	others
Cc1ccc(-c2nc(C(=O)NCCCN(C)C)cc3c2[nH]c2ccccc23)cc1	i	i	i	i	-9.78*	.	.	.	.	78.3%*	i	TRPC4 sel inh 2=30.0%*;TRPC4 spec=-21.3%*;HEK293 MPD ctr 2-1=30.0%*;HEK293 MPD ctr-1=-255.0%*
CCN(CC)CCCNc1nc2ccccc2c2nc(-c3ccncc3)nn12	i	i	i	i	-7.24*	.	.	.	.	68.8%*	i	TRPC4 sel inh 2=61.0%*;TRPC4 spec=-23.4%*;HEK293 MPD ctr 2-1=-0.5%*;HEK293 MPD ctr-1=-315.5%*
Cc1ccc2c(ccn3cc4c(c(=O)n(C)c(=O)n4C)c23)c1	i	i	i	i	-7.2*	.	.	.	.	i	i	TRPC4 sel inh 2=i;TRPC4 spec=-25.0%*;HEK293 MPD ctr 2-1=i;HEK293 MPD ctr-1=-325.0%*
CCN1C(=O)C(CC(=O)Nc2ccc(F)cc2)N(CCCN2CCN(c3ccc(F)cc3)CC2)C1=S (stereo unspecified)	i	i	i	i	-6.48*	i	i	i	47.0%*	44.0%*	i
Cn1c(C(=O)N2CCOCC2)cc2c(=O)n3ccccc3nc21	i	i	i	i	i	.	.	.	.	.	.
Cc1cc(N2CCN(c3ccccc3)CC2)nc2ccccc12	i	i	i	i	i	.	.	.	.	.	.
COc1cc(C(=O)Nc2ccc(NC(=O)c3cccc(Cl)c3)nc2)cc(OC)c1OC	i	i	i	i	-5.42*	i	i	i	i	i	i
CCSc1nc(C)cc(Oc2ccc(=O)n(C)n2)n1	i	i	i	i	-8.6*	.	.	.	.	i	i	TRPC4 sel inh 2=i;TRPC4 spec=i;HEK293 MPD ctr 2-1=i;HEK293 MPD ctr-1=i
CC12CCC(=O)N1C(C(=O)Nc1cc(C(F)(F)F)ccc1N1CCOCC1)CS2 (stereo unspecified)	i	i	i	i	-5.48*	i	i	i	i	i	i
CCCCCOc1ccc(CSC(=N)N)cc1[N+](=O)[O-]	i	i	i	i	-7.61*	.	.	.	.	80.2%*	i	TRPC4 sel inh 2=45.5%*;TRPC4 spec=i;HEK293 MPD ctr 2-1=i;HEK293 MPD ctr-1=-130.0%*
COc1ccccc1N1CCN(C2CCCN(Cc3ccc(Cl)cc3)C2)CC1 (stereo unspecified)	i	i	i	i	i	.	.	.	.	.	.
Clc1ccc2[nH]c3c(N4CCC5(CC4)OCCO5)ncnc3c2c1	i	i	i	i	i	.	.	.	.	.	.
CC(C)c1csc(CN2CCCC(CNC(=O)c3cccc4ccccc34)C2)n1 (stereo unspecified)	i	i	i	i	i	.	.	.	.	.	.
N#Cc1c(NCCN)nc(-c2ccco2)c2c1CCCC2	i	i	i	i	-8.56*	-258.5%*	89.0%*	-46.0%*	75.0%*	76.5%*	i
CCc1cc(=O)oc2cc(OCC(=O)O)c(Cl)cc12	i	i	i	i	i	.	.	.	.	.	.
N=c1sccn1CC(=O)Nc1ccccc1Oc1ccccc1	i	i	i	-6*	-5.07*	i	i	i	75.5%*	i	i
CNC[C@H](O)c1ccc(O)c(O)c1	i	i	i	i	i	.	.	.	.	.	.
Cc1cc(C)c2cc3c(N)c(C(=O)N4CCOCC4)sc3nc2c1	i	i	i	i	i	.	.	.	.	.	.
COc1cccc(N=Nc2c(N)[nH]n3c(=O)cc(-c4ccccc4)nc23)c1	i	i	i	i	-5.26*	i	i	-20.5%*	65.5%*	i	i
Cc1ccc(O)c(CNn2cnnc2)c1	i	i	i	i	i	.	.	.	.	.	.
COC(=O)c1[nH]c2ccc(C)cc2c1NC(=O)C(C)N1CCN(C2CCCCC2)CC1 (stereo unspecified)	i	i	i	i	i	.	.	.	.	.	.
Cc1noc(C)c1CN1C(=O)c2cccc([N+](=O)[O-])c2C1=O	i	i	i	i	i	.	.	.	.	.	.
O=C(/C=C/c1ccccc1[N+](=O)[O-])NC1CCCC1	i	i	i	i	i	.	.	.	.	.	.
Clc1ccc2oc(SCc3cccnc3)nc2c1	i	i	i	i	i	.	.	.	.	.	.
CC1(C)Cc2c(sc(NC(=O)C(=O)N3CCCCC3)c2C(=O)O)CO1	i	i	i	i	i	.	.	.	.	.	.
SMILES	TRPC4 act	TRPC6 act	TRPC4 PAM	TRPC4 block	TRPC6 inh	HEK293 MPD ctr-2	HEK293 MPD ctr 2-2	TRPC4/MOR mod	TRPC4/MOR inh 2	TRPC6 block conf	TRPC6 act conf	others
CCN1CCN(c2cc(C)c3cc(NC(=O)c4ccncc4)ccc3n2)CC1	i	i	i	i	-5.48*	-100.5%*	i	i	i	i	i
CCOc1ccccc1NC(=O)Cn1c(=O)n(CCC(=O)NC2CCCC2)c(=O)c2ccccc21	i	i	i	i	i	.	.	.	.	.	.
CC(=O)Nc1ccc(S(=O)(=O)N2CCCCC2c2cccnc2)cc1 (stereo unspecified)	i	i	i	i	i	.	.	.	.	.	.
CCN(CC)C(=O)CN1CCN(c2ccccc2F)CC1	i	i	i	i	i	.	.	.	.	.	.
Oc1ccccc1Oc1ncc(Br)c(N2CCOCC2)n1	i	i	i	i	-7.21*	.	.	.	.	i	i	TRPC4 sel inh 2=i;TRPC4 spec=i;HEK293 MPD ctr 2-1=i;HEK293 MPD ctr-1=i
O=c1cc(-c2ccccc2)nc(SCCOc2ccccc2Cl)[nH]1	i	i	i	i	i	.	.	.	.	.	.
CC(O)(C#CCN1CCCCCC1)c1ccccc1 (stereo unspecified)	i	i	i	i	i	.	.	.	.	.	.
